Measurements taken from publication PMC2292750 (PLoS Medicine, 2008).

Columns and labels:
human PDAC = experiment: Binding of FITC-labeled phage to frozen human PDAC sections; details: 1 μM FITC-labeled phage, 1 h at 37 °C, fluorescence microscopy
In short: (§1)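 Frozen tissues (n = 3) were embedded in OCT, cut at 5 μm and arrayed on slides. Sections were incubated for 1 h at 37 °C with 1 μM FITC-labeled test phage or FITC-labeled control phage (no insert). They were then washed three times with PBS, fixed in 2% paraformaldehyde and imaged by fluorescence microscopy (40× objective).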

plectin-1 = plectin-1 (Mus musculus, UniProt Q9QXS1); experiment: Competition experiment with anti-plectin-1 antibody; assay type: binding; details: coincubation of anti-plectin-1 antibody and FITC-labeled phage with mouse PDAC cells, 1 h at 37 °C, versus vehicle
mouse PDAC cells = assay type: cell-based; details: flow cytometry
In short: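 Early-passage PDAC cells came from Kras/p53L/L mouse tumors; normal primary ductal cells came from wild-type mice. Phage (~1 × 10^12 PFU) were labeled with 0.25 mg/ml FITC for 1 h and PEG-purified. Cells were incubated with 1 μM (FITC) phage for 1 h at 37 °C, washed three times with DPBS and trypsinized. Mean fluorescence was read by flow cytometry at 10,000 cells/sample.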

[1] = test system: mouse PanINs and PDAC lesions, frozen sections; experiment: Binding of FITC-labeled phage to frozen mouse pancreas sections; details: 1 μM FITC-labeled phage, 1 h at 37 °C, fluorescence microscopy, n = 3
In short: as §1

[2] = test system: normal human ductal cells; assay type: cell-based; details: FITC-labeled phage 1 μM, 1 h at 37 °C, FACS
In short: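 Normal human ductal cells were incubated with 1 μM (FITC) FITC-labeled test phage or an unrelated control phage clone (SNLHPSD) for 1 h at 37 °C. Cells were washed three times with DPBS, trypsinized and centrifuged, then read by flow cytometry at 10,000 cells/sample. Mean fluorescence served as relative uptake.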

Chain of plectin-1 (Q9QXS1 whole entry): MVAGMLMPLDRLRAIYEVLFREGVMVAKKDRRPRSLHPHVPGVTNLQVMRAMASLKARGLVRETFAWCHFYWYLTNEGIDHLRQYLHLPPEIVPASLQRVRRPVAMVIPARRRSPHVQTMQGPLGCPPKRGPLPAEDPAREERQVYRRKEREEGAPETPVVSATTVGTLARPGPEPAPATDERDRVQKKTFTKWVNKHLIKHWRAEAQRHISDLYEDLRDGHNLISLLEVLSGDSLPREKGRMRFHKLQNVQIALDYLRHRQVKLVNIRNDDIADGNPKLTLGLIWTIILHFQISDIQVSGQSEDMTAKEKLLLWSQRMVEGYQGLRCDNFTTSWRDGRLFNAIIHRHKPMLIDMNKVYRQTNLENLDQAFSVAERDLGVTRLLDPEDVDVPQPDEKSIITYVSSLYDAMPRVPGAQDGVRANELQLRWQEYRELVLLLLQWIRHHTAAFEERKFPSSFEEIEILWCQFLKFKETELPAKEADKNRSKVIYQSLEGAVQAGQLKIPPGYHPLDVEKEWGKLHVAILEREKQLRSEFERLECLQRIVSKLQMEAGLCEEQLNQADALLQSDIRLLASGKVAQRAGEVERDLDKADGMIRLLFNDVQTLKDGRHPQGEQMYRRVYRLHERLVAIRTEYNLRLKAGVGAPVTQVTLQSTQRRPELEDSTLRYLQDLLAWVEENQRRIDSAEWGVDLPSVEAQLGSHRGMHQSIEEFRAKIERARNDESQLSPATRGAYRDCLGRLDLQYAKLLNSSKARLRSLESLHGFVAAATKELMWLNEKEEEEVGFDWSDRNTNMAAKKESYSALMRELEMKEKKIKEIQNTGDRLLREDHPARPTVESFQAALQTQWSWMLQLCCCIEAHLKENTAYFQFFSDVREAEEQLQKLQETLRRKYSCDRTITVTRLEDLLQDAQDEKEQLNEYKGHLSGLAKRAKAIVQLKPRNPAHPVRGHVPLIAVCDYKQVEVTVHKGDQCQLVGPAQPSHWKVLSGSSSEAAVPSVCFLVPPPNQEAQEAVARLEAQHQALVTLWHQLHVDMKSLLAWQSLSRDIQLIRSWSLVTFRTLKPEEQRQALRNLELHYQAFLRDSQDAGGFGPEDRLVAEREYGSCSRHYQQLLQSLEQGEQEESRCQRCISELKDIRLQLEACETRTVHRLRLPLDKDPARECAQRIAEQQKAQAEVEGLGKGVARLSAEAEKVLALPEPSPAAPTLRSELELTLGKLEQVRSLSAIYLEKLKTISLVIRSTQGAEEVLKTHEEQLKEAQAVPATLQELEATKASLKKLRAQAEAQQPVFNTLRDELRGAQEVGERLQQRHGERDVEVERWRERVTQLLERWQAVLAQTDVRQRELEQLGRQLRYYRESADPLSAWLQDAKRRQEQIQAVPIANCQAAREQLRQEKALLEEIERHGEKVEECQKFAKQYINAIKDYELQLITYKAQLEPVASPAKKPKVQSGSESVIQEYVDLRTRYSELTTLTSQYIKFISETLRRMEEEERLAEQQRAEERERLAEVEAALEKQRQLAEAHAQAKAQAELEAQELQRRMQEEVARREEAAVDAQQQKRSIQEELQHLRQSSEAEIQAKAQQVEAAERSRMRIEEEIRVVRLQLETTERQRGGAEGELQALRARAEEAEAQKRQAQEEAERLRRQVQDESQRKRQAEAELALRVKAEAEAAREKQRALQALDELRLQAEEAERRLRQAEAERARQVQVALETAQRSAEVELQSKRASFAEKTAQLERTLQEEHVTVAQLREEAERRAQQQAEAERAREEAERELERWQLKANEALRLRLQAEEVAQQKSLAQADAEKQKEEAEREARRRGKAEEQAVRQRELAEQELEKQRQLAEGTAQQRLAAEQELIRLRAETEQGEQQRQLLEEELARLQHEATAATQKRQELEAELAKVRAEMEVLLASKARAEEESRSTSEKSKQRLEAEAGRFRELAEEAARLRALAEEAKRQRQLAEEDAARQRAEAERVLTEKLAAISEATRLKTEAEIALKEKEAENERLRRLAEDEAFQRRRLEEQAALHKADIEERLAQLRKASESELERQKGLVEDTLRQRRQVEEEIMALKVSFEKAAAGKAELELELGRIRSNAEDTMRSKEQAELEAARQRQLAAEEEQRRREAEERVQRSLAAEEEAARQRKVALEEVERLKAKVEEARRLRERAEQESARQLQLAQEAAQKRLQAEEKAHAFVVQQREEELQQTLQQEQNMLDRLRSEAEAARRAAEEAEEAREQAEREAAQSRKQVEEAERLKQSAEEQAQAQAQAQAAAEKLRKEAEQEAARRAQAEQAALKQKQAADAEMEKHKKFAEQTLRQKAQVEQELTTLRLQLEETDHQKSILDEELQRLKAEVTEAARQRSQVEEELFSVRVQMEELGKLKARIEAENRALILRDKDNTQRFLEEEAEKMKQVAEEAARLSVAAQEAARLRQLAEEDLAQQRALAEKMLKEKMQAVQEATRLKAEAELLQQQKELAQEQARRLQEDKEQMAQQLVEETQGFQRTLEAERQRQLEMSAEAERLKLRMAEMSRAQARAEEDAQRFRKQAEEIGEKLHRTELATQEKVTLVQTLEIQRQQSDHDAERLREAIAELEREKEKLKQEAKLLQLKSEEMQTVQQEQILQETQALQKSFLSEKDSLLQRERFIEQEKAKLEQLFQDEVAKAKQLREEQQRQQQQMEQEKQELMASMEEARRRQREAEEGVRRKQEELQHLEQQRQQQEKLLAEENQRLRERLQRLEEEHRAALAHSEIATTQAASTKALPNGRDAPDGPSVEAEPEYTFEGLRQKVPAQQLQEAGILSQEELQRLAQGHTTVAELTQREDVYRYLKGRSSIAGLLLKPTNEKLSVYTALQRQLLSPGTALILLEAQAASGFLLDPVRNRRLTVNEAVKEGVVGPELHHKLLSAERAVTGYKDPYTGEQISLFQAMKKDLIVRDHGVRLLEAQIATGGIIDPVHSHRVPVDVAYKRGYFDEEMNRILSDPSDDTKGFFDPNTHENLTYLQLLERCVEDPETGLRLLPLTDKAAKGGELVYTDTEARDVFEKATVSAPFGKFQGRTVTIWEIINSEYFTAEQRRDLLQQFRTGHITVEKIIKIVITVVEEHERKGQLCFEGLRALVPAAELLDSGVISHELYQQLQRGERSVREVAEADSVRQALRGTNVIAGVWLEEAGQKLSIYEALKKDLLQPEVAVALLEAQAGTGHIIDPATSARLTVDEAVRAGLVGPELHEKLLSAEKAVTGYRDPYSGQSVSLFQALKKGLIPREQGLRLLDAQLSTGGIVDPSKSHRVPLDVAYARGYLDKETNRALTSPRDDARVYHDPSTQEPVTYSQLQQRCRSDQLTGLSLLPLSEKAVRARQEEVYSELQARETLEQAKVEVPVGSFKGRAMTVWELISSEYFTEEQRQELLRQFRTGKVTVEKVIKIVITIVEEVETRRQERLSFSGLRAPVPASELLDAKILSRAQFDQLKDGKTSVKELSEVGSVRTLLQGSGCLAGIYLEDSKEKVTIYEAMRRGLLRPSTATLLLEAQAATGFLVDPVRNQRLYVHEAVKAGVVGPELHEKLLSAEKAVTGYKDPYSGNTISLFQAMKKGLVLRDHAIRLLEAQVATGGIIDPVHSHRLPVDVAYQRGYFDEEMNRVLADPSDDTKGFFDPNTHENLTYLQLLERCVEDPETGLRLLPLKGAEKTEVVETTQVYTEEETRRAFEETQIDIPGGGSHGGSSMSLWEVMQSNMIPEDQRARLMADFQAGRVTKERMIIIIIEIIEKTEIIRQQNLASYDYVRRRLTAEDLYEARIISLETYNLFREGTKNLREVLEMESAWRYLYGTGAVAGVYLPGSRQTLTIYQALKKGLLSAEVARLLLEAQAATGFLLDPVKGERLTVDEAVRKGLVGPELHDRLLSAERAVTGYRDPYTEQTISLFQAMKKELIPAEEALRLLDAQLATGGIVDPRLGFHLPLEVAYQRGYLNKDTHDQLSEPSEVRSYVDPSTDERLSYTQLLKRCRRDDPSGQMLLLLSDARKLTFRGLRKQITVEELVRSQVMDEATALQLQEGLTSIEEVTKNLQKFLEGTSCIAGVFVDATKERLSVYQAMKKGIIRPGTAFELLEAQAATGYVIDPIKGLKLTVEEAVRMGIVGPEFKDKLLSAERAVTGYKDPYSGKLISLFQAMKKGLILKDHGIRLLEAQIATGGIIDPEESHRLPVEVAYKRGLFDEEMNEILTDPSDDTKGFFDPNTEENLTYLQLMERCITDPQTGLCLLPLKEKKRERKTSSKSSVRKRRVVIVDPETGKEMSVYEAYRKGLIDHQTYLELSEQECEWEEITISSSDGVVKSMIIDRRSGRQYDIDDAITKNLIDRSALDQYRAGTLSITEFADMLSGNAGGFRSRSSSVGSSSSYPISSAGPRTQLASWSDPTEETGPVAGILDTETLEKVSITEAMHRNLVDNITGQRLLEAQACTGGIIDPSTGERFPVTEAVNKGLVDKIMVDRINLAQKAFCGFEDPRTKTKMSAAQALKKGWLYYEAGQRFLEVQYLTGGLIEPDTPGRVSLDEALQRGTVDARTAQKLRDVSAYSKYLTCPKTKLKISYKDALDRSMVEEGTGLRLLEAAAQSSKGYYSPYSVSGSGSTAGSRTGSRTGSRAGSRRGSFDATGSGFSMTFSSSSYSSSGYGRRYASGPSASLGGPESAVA

Row | Substance | detection of human PDAC on frozen sections (human PDAC) | abrogation of binding (plectin-1) [%] | specificity for mouse PDAC cells over normal ductal cells (mouse PDAC cells; FITC-labeled phage, 1 μM (FITC), 1 h at 37 °C, mean fluorescence) [fold] | binding to PanINs and PDAC lesions on frozen sections [1] | specificity (ratio of clone 27/unrelated clone mean fluorescence) [2] | rank of affinity among fluorescein-labeled phage clones (mouse PDAC cells; mouse PDAC and normal ductal cells, unpublished data)
1 | KTLLPTP [clone 27] | able to specifically detect human PDAC | 96.9 | 112 | prominent binding | 0.85 | 
2 | TMAPSIK [clone 15] |  |  |  |  |  | second in affinity
